Measured values taken from ChEMBL document CHEMBL3232844, “Synthesis and structure activity relationships of schweinfurthin indoles” (2014).

What was measured:
Assay type in all cases: functional
[1] = Cytotoxicity against human UACC257 cells
Summary of the method: (§1)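 Cell line run as part of the 60-cell-line screening panel; growth inhibition was reported as a GI50 for each line.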

COLO 205 = assay: Cytotoxicity against human COLO205 cells
Summary of the method: (§2)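 Tested in a 60-cell-line human tumor panel screen; the read-out is growth inhibition, reported as GI50 for each cell line.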

CAKI-1 = assay: Cytotoxicity against human Caki1 cells; summary of the method: as §2
SK-OV-3 = assay: Cytotoxicity against human SKOV3 cells; summary of the method: as §2
[2] = Cytotoxicity against human HCT15 cells; summary of the method: as §2
M14 = assay: Cytotoxicity against human M14 cells; summary of the method: as §2
CCRF-CEM = assay: Cytotoxicity against human CCRF-CEM cells
[3] = Cytotoxicity against human NCI-ADR-RES cells; summary of the method: as §2
DU-145 = assay: Cytotoxicity against human DU145 cells; summary of the method: as §2
IGROV-1 = assay: Cytotoxicity against human IGROV1 cells; summary of the method: as §2
HCC 2998 = assay: Cytotoxicity against human HCC2998 cells; summary of the method: as §2
[4] = Cytotoxicity against human OVCAR8 cells; summary of the method: as §2
LOX IMVI = assay: Cytotoxicity against human LOXIMVI cells; summary of the method: as §2
TK-10 = assay: Cytotoxicity against human TK10 cells; summary of the method: as §1
HOP-62 = assay: Cytotoxicity against human HOP62 cells; summary of the method: as §2
[5] = Cytotoxicity against human UACC62 cells; summary of the method: as §1
[6] = Cytotoxicity against human OVCAR3 cells; summary of the method: as §2
NCI-H226 = assay: Cytotoxicity against human NCI-H226 cells; summary of the method: as §2
T47D = assay: Cytotoxicity against human T47D cells; summary of the method: as §1
MOLT-4 = assay: Cytotoxicity against human MOLT4 cells; summary of the method: as §2
MCF7 = assay: Cytotoxicity against human MCF7 cells; summary of the method: as §2
NCI-H23 = assay: Cytotoxicity against human NCI-H23 cells; summary of the method: as §2
SF-539 = assay: Cytotoxicity against human SF539 cells; summary of the method: as §2
RXF 393 = assay: Cytotoxicity against human RXF393 cells; summary of the method: as §2
BT-549 = assay: Cytotoxicity against human BT549 cells; summary of the method: as §2
[7] = Cytotoxicity against human OVCAR4 cells; summary of the method: as §2
MDA-MB-231 = assay: Cytotoxicity against human MDA-MB-231 cells; summary of the method: as §2
HT-29 = assay: Cytotoxicity against human HT-29 cells; summary of the method: as §2
HCT-116 = assay: Cytotoxicity against human HCT116 cells; summary of the method: as §2
PC-3 = assay: Cytotoxicity against human PC3 cells; summary of the method: as §2
SK-MEL-5 = assay: Cytotoxicity against human SK-MEL-5 cells; summary of the method: as §2
HL-60(TB) = assay: Cytotoxicity against human HL-60(TB) cells
Summary of the method: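 Tested within the NCI 60-cell-line screen, with GI50 as the read-out. Values are the average of two independent experiments. The lowest concentration tested was 10 nM.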

SF-295 = assay: Cytotoxicity against human SF295 cells; summary of the method: as §2
SR = assay: Cytotoxicity against human SR cells; summary of the method: as §1
K562 = assay: Cytotoxicity against human K562 cells; summary of the method: as §2
SK-MEL-2 = assay: Cytotoxicity against human SK-MEL-2 cells; summary of the method: as §2
MDA-MB-435 = assay: Cytotoxicity against human MDA-MB-435 cells; summary of the method: as §2
SF-268 = assay: Cytotoxicity against human SF268 cells; summary of the method: as §2
786-0 = assay: Cytotoxicity against human 786-0 cells; summary of the method: as §2
SNB-75 = assay: Cytotoxicity against human SNB75 cells; summary of the method: as §1
NCI-H460 = assay: Cytotoxicity against human NCI-H460 cells; summary of the method: as §2
MDA-MB-468 = assay: Cytotoxicity against human MDA-MB-468 cells; summary of the method: as §2
KM12 = assay: Cytotoxicity against human KM12 cells; summary of the method: as §2
[8] = read-out: pLC50 (the source's name) (converted)

COc1cc(/C=C/c2cc(O)c3c(CC=C(C)C)c[nH]c3c2)cc2c1O[C@]1(C)CC[C@@H](O)C(C)(C)[C@H]1C2
GI50 ([1]; UACC-257): 1.23 µM
CC50 ([1]; UACC-257, read-out: pLC50 (the source's name) (converted)): 50.1 µM
TGI ([1]; UACC-257, read-out: pTGI (converted)): 50.1 µM
GI50 (COLO 205): 0.302 µM
CC50 (COLO 205; [8]): 6.46 µM
TGI (COLO 205; read-out: pTGI (converted)): 1.35 µM
GI50 (CAKI-1): 0.263 µM
LC50 (CAKI-1): 50.1 µM
TGI (CAKI-1; read-out: pTGI (converted)): 50.1 µM
GI50 (SK-OV-3): 3.55 µM
LC50 (SK-OV-3): 50.1 µM
TGI (SK-OV-3; read-out: pTGI (converted)): 32.4 µM
GI50 ([2]; HCT-15): 0.17 µM
CC50 ([2]; HCT-15, read-out: pLC50 (the source's name) (converted)): 50.1 µM
TGI ([2]; HCT-15, read-out: pTGI (converted)): 1.55 µM
GI50 (M14): 0.251 µM
TGI (M14; read-out: pTGI (converted)): 1.02 µM
GI50 (CCRF-CEM): 0.148 µM
CC50 (CCRF-CEM; [8]): 50.1 µM
TGI (CCRF-CEM; read-out: pTGI (converted)): 50.1 µM
GI50 [3]: 8.51 µM
CC50 [3, 8]: 50.1 µM
TGI ([3]; read-out: pTGI (converted)): 50.1 µM
GI50 (DU-145): 3.55 µM
LC50 (50% lethal concentration) (DU-145): 50.1 µM
TGI (DU-145; read-out: pTGI (converted)): 50.1 µM
GI50 (IGROV-1): 0.417 µM
CC50 (IGROV-1; [8]): 50.1 µM
TGI (IGROV-1; read-out: pTGI (converted)): 50.1 µM
GI50 (HCC 2998): 3.02 µM
CC50 (HCC 2998; [8]): 50.1 µM
TGI (HCC 2998; read-out: pTGI (converted)): 50.1 µM
GI50 ([4]; OVCAR-8): 12.9 µM
CC50 ([4]; OVCAR-8, read-out: pLC50 (the source's name) (converted)): 50.1 µM
TGI ([4]; OVCAR-8, read-out: pTGI (converted)): 50.1 µM
GI50 (LOX IMVI): 0.2 µM
CC50 (LOX IMVI; [8]): 50.1 µM
TGI (LOX IMVI; read-out: pTGI (converted)): 1.17 µM
GI50 (TK-10): 7.76 µM
LC50 (TK-10): 50.1 µM
TGI (TK-10; read-out: pTGI (converted)): 50.1 µM
GI50 (HOP-62): 0.234 µM
CC50 (HOP-62; [8]): 50.1 µM
GI50 ([5]; UACC-62): 0.138 µM
CC50 ([5]; UACC-62, read-out: pLC50 (the source's name) (converted)): 3.63 µM
TGI ([5]; UACC-62, read-out: pTGI (converted)): 0.407 µM
GI50 ([6]; OVCAR-3): 13.5 µM
CC50 ([6]; OVCAR-3, read-out: pLC50 (the source's name) (converted)): 50.1 µM
TGI ([6]; OVCAR-3, read-out: pTGI (converted)): 50.1 µM
GI50 (NCI-H226): 4.37 µM
CC50 (NCI-H226; [8]): 50.1 µM
TGI (NCI-H226; read-out: pTGI (converted)): 50.1 µM
GI50 (T47D): 5.25 µM
CC50 (T47D; [8]): 50.1 µM
TGI (T47D; read-out: pTGI (converted)): 31.6 µM
GI50 (MOLT-4): 0.17 µM
CC50 (MOLT-4; [8]): 50.1 µM
TGI (MOLT-4; read-out: pTGI (converted)): 50.1 µM
GI50 (MCF7): 0.355 µM
LC50 (MCF7): 50.1 µM
TGI (MCF7; read-out: pTGI (converted)): 3.63 µM
GI50 (NCI-H23): 0.427 µM
CC50 (NCI-H23; [8]): 50.1 µM
TGI (NCI-H23; read-out: pTGI (converted)): 22.4 µM
GI50 (SF-539): 0.0407 µM
CC50 (SF-539; [8]): 2.95 µM
TGI (SF-539; read-out: pTGI (converted)): 0.257 µM
GI50 (RXF 393): 0.0447 µM
LC50 (RXF 393): 12.9 µM
TGI (RXF 393; read-out: pTGI (converted)): 0.457 µM
GI50 (BT-549): 0.107 µM
CC50 (BT-549; [8]): 50.1 µM
TGI (BT-549; read-out: pTGI (converted)): 13.2 µM
GI50 ([7]; OVCAR-4): 5.25 µM
CC50 ([7]; OVCAR-4, read-out: pLC50 (the source's name) (converted)): 50.1 µM
TGI ([7]; OVCAR-4, read-out: pTGI (converted)): 50.1 µM
GI50 (MDA-MB-231): 0.724 µM
LC50 (MDA-MB-231): 50.1 µM
TGI (MDA-MB-231; read-out: pTGI (converted)): 50.1 µM
GI50 (HT-29): 0.132 µM
CC50 (HT-29; [8]): 50.1 µM
TGI (HT-29; read-out: pTGI (converted)): 2 µM
GI50 (HCT-116): 3.24 µM
CC50 (HCT-116; [8]): 50.1 µM
TGI (HCT-116; read-out: pTGI (converted)): 50.1 µM
GI50 (PC-3): 0.229 µM
LC50 (PC-3): 50.1 µM
TGI (PC-3; read-out: pTGI (converted)): 50.1 µM
GI50 (SK-MEL-5): 0.158 µM
CC50 (SK-MEL-5; [8]): 1.82 µM
TGI (SK-MEL-5; read-out: pTGI (converted)): 0.575 µM
GI50 (HL-60(TB)): 0.251 µM
CC50 (HL-60(TB); [8]): 50.1 µM
TGI (HL-60(TB); read-out: pTGI (converted)): 18.6 µM
GI50 (SF-295; read-out: GI50): < 0.021 µM
GI50 (SF-295; read-out: pGI50 (converted)): 0.0316 µM
CC50 (SF-295; [8]): 0.513 µM
TGI (SF-295; read-out: pTGI (converted)): 0.135 µM
GI50 (SR): 0.295 µM
CC50 (SR; [8]): 50.1 µM
TGI (SR; read-out: pTGI (converted)): 50.1 µM
GI50 (K562): 0.224 µM
CC50 (K562; [8]): 50.1 µM
TGI (K562; read-out: pTGI (converted)): 7.76 µM
GI50 (SK-MEL-2): 0.269 µM
CC50 (SK-MEL-2; [8]): 50.1 µM
TGI (SK-MEL-2; read-out: pTGI (converted)): 50.1 µM
GI50 (MDA-MB-435): 0.676 µM
CC50 (MDA-MB-435; [8]): 50.1 µM
TGI (MDA-MB-435; read-out: pTGI (converted)): 50.1 µM
GI50 (SF-268): 1.02 µM
CC50 (SF-268; [8]): 50.1 µM
TGI (SF-268; read-out: pTGI (converted)): 50.1 µM
GI50 (786-0): 0.0851 µM
LC50 (concentration killing 50% of cells) (786-0): 50.1 µM
TGI (786-0; read-out: pTGI (converted)): 0.501 µM
GI50 (SNB-75): 0.055 µM
CC50 (SNB-75; [8]): 50.1 µM
TGI (SNB-75; read-out: pTGI (converted)): 50.1 µM
GI50 (NCI-H460): 0.417 µM
CC50 (NCI-H460; [8]): 50.1 µM
TGI (NCI-H460; read-out: pTGI (converted)): 50.1 µM
GI50 (MDA-MB-468): 0.513 µM
LC50 (MDA-MB-468): 46.8 µM
TGI (MDA-MB-468; read-out: pTGI (converted)): 9.33 µM
GI50 (KM12): 0.275 µM
TGI (KM12; read-out: pTGI (converted)): 1.12 µM
